Results as given in ChEMBL document CHEMBL1143559, “Design of potent and selective 2-aminobenzimidazole-based p38alpha MAP kinase inhibitors with excellent in vivo efficacy” (J Med Chem, 2005).

What was measured:
[1] = (§1) Area under concentration-curve (from 0-infinity) for a compound in plasma of rats after oral administration; format: ADME; set-up: time infinity, route oral; settings: rat
Mus musculus [2] = experiment: In vivo threshold minimum effective dose for inhibition of LPS-induced TNF-alpha production in mice after oral administration; format: functional
Mus musculus [3] = species on record: Mus musculus; experiment: Inhibitory concentration against TNF-alpha production in mouse macrophages; format: functional
Rattus norvegicus [4] = experiment: In vivo threshold minimum effective dose for inhibition of rat paw-swelling after oral bid dosing for 14 days; format: functional
[5] = molecular target: Mitogen-activated protein kinase 14 (Homo sapiens, UniProt Q16539); experiment: Inhibition of human recombinant Mitogen activated protein kinase p38 alpha activity using ATP[gamma-33P] and EGFR 21mer-peptide
Outline: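 Recombinant human p38α, filter binding format with ATP[γ-33P] and EGFR 21-mer peptide substrate; IC50 in nM, n determinations per compound.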

Rattus norvegicus [6] = experiment: In vivo threshold minimum effective dose for inhibition of bone erosion and cartilage destruction in rat after oral bid dosing for 14 days; format: functional
Rattus norvegicus [7] = experiment: Inhibition of TNF-alpha production in rat joint after oral administration at 3 mg/Kg; format: functional
Cytochrome P450 3A4 = Cytochrome P450 3A4 (Homo sapiens, UniProt P08684); experiment: In vitro inhibitory concentration against Cytochrome P450 3A4; format: ADME
[8] = Bioavailability of compound in rat plasma after oral administration; format: ADME, organism-based
[9] = as §1; format: ADME; set-up: route oral, time infinity; settings: rat

Mitogen-activated protein kinase 14, sequence (Q16539 whole entry): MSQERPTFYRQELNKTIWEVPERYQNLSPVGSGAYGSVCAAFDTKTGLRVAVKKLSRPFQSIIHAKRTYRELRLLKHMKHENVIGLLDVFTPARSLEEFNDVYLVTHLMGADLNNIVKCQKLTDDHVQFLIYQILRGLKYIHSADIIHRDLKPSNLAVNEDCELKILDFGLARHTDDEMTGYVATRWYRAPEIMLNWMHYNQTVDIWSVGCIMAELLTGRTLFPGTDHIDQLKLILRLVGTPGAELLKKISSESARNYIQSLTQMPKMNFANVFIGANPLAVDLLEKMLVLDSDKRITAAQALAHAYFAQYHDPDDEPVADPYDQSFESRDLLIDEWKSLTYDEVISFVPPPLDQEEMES
Cytochrome P450 3A4, sequence (P08684 whole entry): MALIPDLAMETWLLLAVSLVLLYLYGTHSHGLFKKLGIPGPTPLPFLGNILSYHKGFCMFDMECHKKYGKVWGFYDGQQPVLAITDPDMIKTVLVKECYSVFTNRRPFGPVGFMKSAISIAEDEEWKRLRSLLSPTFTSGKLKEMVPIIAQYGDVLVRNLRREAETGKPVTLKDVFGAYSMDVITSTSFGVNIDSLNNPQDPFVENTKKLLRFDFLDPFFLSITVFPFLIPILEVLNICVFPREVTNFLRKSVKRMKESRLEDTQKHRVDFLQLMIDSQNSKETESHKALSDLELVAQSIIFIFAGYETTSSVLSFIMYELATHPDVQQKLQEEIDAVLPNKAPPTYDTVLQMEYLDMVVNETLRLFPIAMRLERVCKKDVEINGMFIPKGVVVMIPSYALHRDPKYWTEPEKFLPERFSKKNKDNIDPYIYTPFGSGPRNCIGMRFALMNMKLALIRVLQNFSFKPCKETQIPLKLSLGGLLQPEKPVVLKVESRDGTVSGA

AUC 0-inf [1] | IC50 (Mus musculus [3]) | IC50 [5] | IC50 (Cytochrome P450 3A4) | bioavailability [8] | AUC 0-inf [9] | SMILES | TMED50 (Mus musculus [2]) | TMED50 (Rattus norvegicus [4]) | TMED50 (Rattus norvegicus [6]) | inhibition in vivo at 3 mg/kg (Rattus norvegicus [7])
28.3 µM·h | 1.6 nM | 4.8 nM | – | – | – | CC(C)(C)c1nc(-c2ccc(F)cc2F)c(-c2ccc3nc(N)n(S(=O)(=O)C(C)(C)C)c3c2)[nH]1.CS(=O)(=O)O | 5.3 mg/kg | 1.5 mg/kg | 4.2 mg/kg | 82%
– | 47.2 nM | 4.7 nM | 4400 nM | – | – | CCc1nc(-c2ccc(F)cc2)c(-c2ccc3nc(N)n(S(=O)(=O)C(C)C)c3c2)[nH]1.CS(=O)(=O)O | 6.5 mg/kg | – | – | –
– | 2880 nM | 2.7 nM | – | – | – | CC(C)S(=O)(=O)n1c(N)nc2ccc(-c3nc(C4CCNCC4)[nH]c3-c3ccccc3)cc21 | – | – | – | –
3.7 µM·h | 31.8 nM | 4.2 nM | 1600 nM | – | – | CC(C)S(=O)(=O)n1c(N)nc2ccc(-c3[nH]cnc3-c3ccccc3)cc21 | 19.8 mg/kg | – | – | –
1.4 µM·h | 65.7 nM | 4.3 nM | 800 nM | – | – | CC(C)S(=O)(=O)n1c(N)nc2ccc(-c3[nH]cnc3-c3ccc(F)cc3)cc21.CS(=O)(=O)O.CS(=O)(=O)O | 9.6 mg/kg | – | – | –
17 µM·h | 3.4 nM | 15.3 nM | – | 55% | – | CC(C)S(=O)(=O)n1c(N)nc2ccc(-c3[nH]c(-c4c(Cl)cccc4Cl)nc3-c3ccccc3)cc21.CS(=O)(=O)O | 2.5 mg/kg | – | – | –
13.5 µM·h | 31.1 nM | 15.9 nM | 31800 nM | – | – | CC(C)S(=O)(=O)n1c(N)nc2ccc(-c3[nH]c(C(C)(C)C)nc3-c3ccc(F)cc3)cc21.CS(=O)(=O)O.CS(=O)(=O)O | 3.9 mg/kg | – | – | –
0.9 µM·h | 6 nM | 19.9 nM | 13000 nM | – | – | CS(=O)(=O)O.CS(=O)(=O)O.Nc1nc2ccc(-c3[nH]c(-c4c(F)cccc4F)nc3-c3ccccc3)cc2n1S(=O)(=O)C1CCCC1 | 5.1 mg/kg | – | – | –
– | 720 nM | 20.7 nM | – | – | – | CC(C)S(=O)(=O)n1c(N)nc2ccc(-c3c(-c4ccc(F)cc4)ncn3C)cc21 | – | – | – | –
14.6 µM·h | 6.2 nM | 4.4 nM | – | – | – | CC(C)S(=O)(=O)n1c(N)nc2ccc(-c3[nH]c(C(C)(C)C)nc3-c3ccc(F)cc3F)cc21.CS(=O)(=O)O | 2.2 mg/kg | 1.5 mg/kg | 8.1 mg/kg | 81%
9.8 µM·h | 8.8 nM | 22.8 nM | – | – | – | CN(C)S(=O)(=O)n1c(N)nc2ccc(-c3[nH]c(-c4c(F)cccc4F)nc3-c3ccccc3)cc21.CS(=O)(=O)O.CS(=O)(=O)O | 12.5 mg/kg | – | – | –
– | 10.3 nM | 4.9 nM | 6300 nM | – | 5.4 µM·h | CC(C)S(=O)(=O)n1c(N)nc2ccc(-c3nc(-c4c(F)cccc4F)[nH]c3-c3ccccc3)cc21 | 5.2 mg/kg | – | – | –
12.8 µM·h | 28.6 nM | 4.5 nM | 6100 nM | – | – | CC(C)c1nc(-c2ccc(F)cc2)c(-c2ccc3nc(N)n(S(=O)(=O)C(C)C)c3c2)[nH]1.CS(=O)(=O)O | 4.9 mg/kg | – | – | –
– | 27.9 nM | 5.5 nM | 5300 nM | – | – | CC(C)CN1CCC(c2nc(-c3ccc4nc(N)n(S(=O)(=O)C(C)C)c4c3)c(-c3ccccc3)[nH]2)CC1 | 7.3 mg/kg | – | – | –
– | 4460 nM | 125 nM | – | – | – | CC(C)S(=O)(=O)n1c(N)nc2ccc(-c3c(-c4ccc(F)cc4)ncn3C3CCNCC3)cc21 | – | – | – | –
– | – | – | – | – | – | Cc1ccc(-n2nc(C(C)(C)C)cc2NC(=O)Nc2ccc(OCCN3CCOCC3)c3ccccc23)cc1 [DORAMAPIMOD] | – | 15 mg/kg | 30 mg/kg | 55%
– | – | – | – | – | – | OCCC#Cc1nc(-c2ccc(F)cc2)c(-c2ccncc2)n1CCCc1ccccc1 [RWJ-67657] | – | >30 mg/kg | >30 mg/kg | < 50%
– | – | – | – | – | – | COc1nccc(-c2c(-c3ccc(F)cc3)ncn2C2CCNCC2)n1 [SB-242235] | – | 5 mg/kg | 7 mg/kg | –
